In ChEMBL document CHEMBL1681674, “Synthesis of 3-phenylpyrazolopyrimidine-1,2,3-triazole conjugates and evaluation of their Src kinase inhibitory and anticancer activities” (Bioorg Med Chem Lett, 2011):

How the values were obtained:
[1] = biological target: T1, Proto-oncogene tyrosine-protein kinase Src (Homo sapiens, UniProt P12931); test: Inhibition of GST-fussed c-SRC after 30 mins
SK-OV-3 [2] = test: Cytotoxicity against c-SRC expressing human SKOV3 cells assessed as inhibition of cell proliferation at 50 uM after 72 hrs relative to control; type: functional; conditions: SK-OV-3, 72 h
Procedure, shortened: (§1)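 Proliferation of SK-Ov-3, MDA-MB-361 and HT-29 cells was measured after 72 h exposure at 50 μM. Growth is expressed as a percentage of the DMSO vehicle control, set at 100%, with no compound. All experiments were run in triplicate.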

HT-29 [3] = test: Cytotoxicity against c-SRC expressing human HT-29 cells assessed as inhibition of cell proliferation at 50 uM after 72 hrs relative to control; type: functional; conditions: HT-29, 72 h; procedure, shortened: as §1
MDA-MB-361 [4] = test: Cytotoxicity against c-SRC expressing human MDA-MB-361 cells assessed as inhibition of cell proliferation at 50 uM after 72 hrs relative to control; type: functional; conditions: MDA-MB-361, 72 h; procedure, shortened: as §1
[5] = biological target: T1, Proto-oncogene tyrosine-protein kinase Src; test: Inhibition of GST-fussed c-SRC up to 250 uM after 30 mins
Procedure, shortened: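 Src kinase enzyme inhibition was assessed at concentrations up to 250 μM.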

SK-OV-3 [6] = test: Cellular uptake in c-SRC expressing human SKOV3 cells; type: ADME, cell-based
HT-29 [7] = test: Cellular uptake in c-SRC expressing human HT-29 cells; type: ADME, cell-based
MDA-MB-361 [8] = test: Cellular uptake in c-SRC expressing human MDA-MB-361 cells; type: ADME, cell-based

T1 sequence (P12931 2-536 limits assumed): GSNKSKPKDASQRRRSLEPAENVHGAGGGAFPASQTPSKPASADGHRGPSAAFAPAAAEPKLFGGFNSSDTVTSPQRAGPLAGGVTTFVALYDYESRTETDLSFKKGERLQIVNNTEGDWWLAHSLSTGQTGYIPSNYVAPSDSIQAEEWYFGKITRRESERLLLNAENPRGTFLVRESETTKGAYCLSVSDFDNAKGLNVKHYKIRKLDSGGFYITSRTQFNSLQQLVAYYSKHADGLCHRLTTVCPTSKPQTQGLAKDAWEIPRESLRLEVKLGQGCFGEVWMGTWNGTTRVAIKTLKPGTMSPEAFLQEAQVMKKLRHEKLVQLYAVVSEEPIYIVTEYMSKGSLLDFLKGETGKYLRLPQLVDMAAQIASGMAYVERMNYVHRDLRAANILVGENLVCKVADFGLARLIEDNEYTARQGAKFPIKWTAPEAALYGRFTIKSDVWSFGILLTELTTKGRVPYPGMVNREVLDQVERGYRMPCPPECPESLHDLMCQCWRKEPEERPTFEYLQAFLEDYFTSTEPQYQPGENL

| SMILES | IC50 [1] [µM] | further results |
| --- | --- | --- |
| Nc1ncnc2c1c(-c1ccccc1)nn2Cc1cn(CC(=O)CCCO)nn1 | 9.1 | – |
| CCCCCCCCCCc1cn(CCn2nc(-c3ccccc3)c3c(N)ncnc32)nn1 | > 75 | – |
| CCOC(=O)Cn1cc(Cn2nc(-c3ccccc3)c3c(N)ncnc32)nn1 | 12.7 | – |
| CC(=O)c1ccc(-c2cn(CCn3nc(-c4ccccc4)c4c(N)ncnc43)nn2)cc1 | > 75 | – |
| COc1ccc(-c2cn(CCn3nc(-c4ccccc4)c4c(N)ncnc43)nn2)cc1 | 17.4 | inhibition at 50 µM (SK-OV-3 [2]): 58%; inhibition at 50 µM (HT-29 [3]): 73% |
| Nc1ncnc2c1c(-c1ccccc1)nn2Cc1cn(CC(=O)c2ccccc2)nn1 | > 75 | – |
| Cc1ccc(C(=O)Cn2cc(Cn3nc(-c4ccccc4)c4c(N)ncnc43)nn2)cc1 | > 75 | – |
| CCCCc1cn(CCn2nc(-c3ccccc3)c3c(N)ncnc32)nn1 | > 75 | – |
| Nc1ncnc2c1c(-c1ccccc1)nn2Cc1cn(CC(=O)Nc2ccc(F)cc2)nn1 | 16.4 | – |
| Nc1ncnc2c1c(-c1ccccc1)nn2Cc1cn(CC(=O)Nc2ccccc2)nn1 | 23.1 | inhibition at 50 µM (MDA-MB-361 [4]): 51% |
| Nc1ncnc2c1c(-c1ccccc1)nn2Cc1cn(CC(=O)CCc2cccc3ccccc23)nn1 | – | inhibition [5]: < 10%; inhibition at 50 µM (SK-OV-3 [2]): 48% |
| [N-]=[N+]=NCCn1nc(-c2ccccc2)c2c(N)ncnc21 | 6.2 | – |
| CCCCCCc1cn(CCn2nc(-c3ccccc3)c3c(N)ncnc32)nn1 | 5.6 | Drug uptake (SK-OV-3 [6]): Active; Drug uptake (HT-29 [7]): Active; Drug uptake (MDA-MB-361 [8]): Active |
| CCCCCCCc1cn(CCn2nc(-c3ccccc3)c3c(N)ncnc32)nn1 | > 75 | – |
| Nc1ncnc2c1c(-c1ccccc1)nn2CCn1cc(CCCCl)nn1 | – | inhibition [5]: < 10%; inhibition at 50 µM (HT-29 [3]): 57% |
| Nc1ncnc2c1c(-c1ccccc1)nn2Cc1cn(CC(=O)c2cccs2)nn1 | > 75 | – |
| Nc1ncnc2c1c(-c1ccccc1)nn2CCn1cc(-c2ccc(F)cc2)nn1 | 29.6 | inhibition at 50 µM (MDA-MB-361 [4]): 49% |
| Nc1ncnc2c1c(-c1ccccc1)nn2Cc1cn(CC(=O)c2ccc(Cl)cc2)nn1 | > 75 | – |
| Nc1ncnc2c1c(-c1ccccc1)nn2Cc1cn(CC(=O)Nc2ccc(Cl)cc2)nn1 | > 75 | – |
| Nc1ncnc2c1c(-c1ccccc1)nn2CCn1cc(Cc2ccccc2)nn1 | – | inhibition [5]: < 10% |
